# Reference: ChEMBL document CHEMBL2406930, “Synthesis and electrochemical and biological studies of novel coumarin-chalcone hybrid compounds” (J Med Chem, 2013)
# Active and inactive are the calls of the source. The calls are words filed in the database; no cut-off is given here.
# Assays:
# [1] = Antioxidant activity assessed as hydroxyl radical scavenging activity at 4 mM after 5 mins by ESR spectroscopy analysis
# [2] = Cytotoxicity against BAEC assessed as cell viability at 10 uM after 24 hrs by MTT assay; parameters: species or system Bos taurus; settings: cattle, BAEC cells; read-out: Activity
# Method in brief: (§1)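 BAEC seeded at 10^4–10^5 cells/mL were grown to 60–70% confluency and exposed to compound (10–50 µM) for 24 h. Medium was then replaced and MTT added for 2 h at 37 °C. Formazan was dissolved in DMSO and read at 570 nm. Viability was taken relative to solvent-only wells, n = 3, mean ± SEM.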
# [3] = Cytotoxicity against BAEC assessed as cell viability at 50 uM after 24 hrs by MTT assay; parameters: species or system Bos taurus; settings: cattle, BAEC cells; read-out: Activity
# Method in brief: as §1
# [4] = Antioxidant activity assessed as trolox equivalents of peroxyl radical scavenging activity at 0.3 to 2 uM preincubated for 15 mins by ORAC assay relative to control; assay type: functional
# Method in brief: (§2)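 Peroxyl radical scavenging by ORAC-FL in 75 mM sodium phosphate buffer (pH 7.4) at 37 °C. Fluorescein was 70 nM final. Compounds in methanol were tested at 0.3–2 µM for monohydroxy and 0.5–7 µM for dihydroxy derivatives, preincubated 15 min, then AAPH was added (18 mM final). Fluorescence (ex 485, em 528 nm) was read each minute for 120 min. Net AUC minus methanol blank was referenced to Trolox (0.5–2.5 µM).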
# [5] = Cytotoxicity against BAEC assessed as cell viability at 20 uM after 24 hrs by MTT assay; parameters: species or system Bos taurus; settings: cattle, BAEC cells; read-out: Activity
# Method in brief: as §1
# [6] = Antioxidant activity assessed as peroxyl radical scavenging activity by ORAC assay relative to trolox; assay type: functional
# Method in brief: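 Fluorescein-based ORAC in 75 mM sodium phosphate buffer pH 7.4 with FL 70 nM (final). Compounds in methanol at 0.3–2 µM (monohydroxy) or 0.5–7 µM (dihydroxy) preincubated 15 min at 37 °C, then AAPH 18 mM (final) added. Fluorescence (ex 485, em 528 nm) read every 1 min for 120 min. Net AUC minus methanol blank, expressed against Trolox calibration (0.5–2.5 µM).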
# [7] = (§3) Cytoprotective activity against peroxynitrite-induced toxicity in BAEC assessed as cell viability at 20 uM after 24 hrs by MTT assay; assay type: functional; settings: Bos taurus, read-out: Activity
# Method in brief: (§4)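 Bovine aortic endothelial cells (BAEC) in DMEM with 10% FBS, endothelial growth supplement and no antibiotics were grown to 60–70% confluency. They were pretreated 24 h with compound at 10 or 20 µM, then washed twice with PBS. Insult was 1 mM H2O2 for 2 h, or 500 µM SIN-1 (peroxynitrite source) for 4 h. Viability was read by MTT reduction, formazan in DMSO, A570.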
# [8] = (§5) Cytoprotective activity against H2O2-induced toxicity in BAEC assessed as cell viability at 10 uM after 24 hrs by MTT assay; assay type: functional; settings: Bos taurus, read-out: Activity
# Method in brief: as §4
# [9] = tested on: BAEC; assay: as §3; assay type: functional; settings: Bos taurus
# Method in brief: as §4
# [10] = Antioxidant activity assessed as trolox equivalents of peroxyl radical scavenging activity at 0.7 to 7 uM preincubated for 15 mins by ORAC assay relative to control; assay type: functional; settings: 0.5 to 7 uM; in the assay text read “0.5 to 7 uM” for “0.7 to 7 uM”
# Method in brief: as §2
# [11] = tested on: BAEC; assay: as §5; assay type: functional; settings: Bos taurus
# Method in brief: as §4
Structure (SMILES),Activity [1] [%],"viability at 24 h, 10 µM [2] [%]","viability at 24 h, 50 µM [3] [%]",Ratio [4],"viability at 24 h, 20 µM [5] [%]",Ratio [6],viability at 20 µM [7] [%],viability at 10 µM [8] [%],Activity [9],Ratio [10],Activity [11]
O=C(c1ccc(O)cc1)c1cc2ccccc2oc1=O,26,76,44,9.2,60,,,,,,
Oc1cc(O)c2c(c1)OC(c1ccc(O)c(O)c1)C(O)C2 (stereo not drawn),,,,,,6.8,,,,,
O=C(c1ccc(O)cc1)c1cc2cc(O)ccc2oc1=O,58,68,93,14.1,94,,90,,,,
O=C(c1ccc(O)cc1)c1cc2cc(Br)ccc2oc1=O,28,95,104,9.5,93,,90,,,,
Cc1c(C)c2c(c(C)c1O)CCC(C)(C(=O)O)O2 (stereo not drawn),31,,,1,,,,,,,
Cc1cccc2cc(C(=O)c3ccc(O)cc3)c(=O)oc12,45,87,101,10.9,82,,90,40,,,
O=C(c1ccccc1)c1cc2cc(O)ccc2oc1=O,39,88,86,11.5,95,,,40,inactive,,
O=C(c1ccccc1)c1cc2cc(Br)cc(O)c2oc1=O,65,96,93,8.3,101,,90,,,,
O=c1c(O)c(-c2ccc(O)c(O)c2)oc2cc(O)cc(O)c12,,,,,,7.3,,,,,
O=C(c1ccc(O)c(O)c1)c1cc2cc(Br)ccc2oc1=O,100,102,92,,100,,,,inactive,13,inactive
O=C(c1ccc(O)c(O)c1)c1cc2cc(Br)cc(O)c2oc1=O,100,64,71,8.8,23,,,,,,
O=C(c1ccc(O)c(O)c1)c1cc2cccc(O)c2oc1=O,75,49,63,8.1,68,,,,,,
